Source: ChEMBL document CHEMBL1926577, “Novel 1,3,4-heterodiazole analogues: synthesis and in-vitro antitumor activity” (2012)

What was measured:
Format in all cases: functional
[1] = system: CCRF-CEM; assay: Growth inhibition of human CCRF-CEM cells at 10 uM after 48 hrs by coulter counter method; settings: read-out: GI
In short: (§1)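 NCI 60-cell-line panel, single dose. Compound dissolved first in DMSO, then diluted in phosphate-buffered saline so that every final dilution held under 1% DMSO. Duplicate wells received cells at 6 × 10⁴ cells/ml. Controls held PBS/DMSO at the same dilution. Plates were incubated 48 h at 37 °C under 5% CO₂. Cells were then diluted 10-fold in saline and counted on a Coulter counter, with counts corrected for the dilution. Results are given as percent growth inhibition.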

[2] = system: HL-60(TB); assay: Growth inhibition of human HL-60(TB) cells at 10 uM after 48 hrs by coulter counter method; settings: HL-60, 48 h, read-out: GI
In short: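 Single-dose screen on the NCI 60-line panel (leukemia subpanel). Compound is dissolved in DMSO and diluted in PBS, with final DMSO below 1%. Duplicate wells hold 6 × 10⁴ cells/ml at 37 °C, 5% CO₂, for 48 h. Cells are counted by Coulter counter after 10-fold saline dilution. Read-out is percent growth versus PBS/DMSO controls, expressed as % growth inhibition.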

[3] = system: K562; assay: Growth inhibition of human K562 cells at 10 uM after 48 hrs by coulter counter method; settings: K562, 48 h, read-out: GI; in short: as §1
[4] = system: MOLT-4; assay: Growth inhibition of human MOLT4 cells at 10 uM after 48 hrs by coulter counter method; settings: MOLT-4, 48 h, read-out: GI; in short: as §1
[5] = system: RPMI-8226; assay: Growth inhibition of human RPMI8226 cells at 10 uM after 48 hrs by coulter counter method; settings: RPMI-8226, 48 h, read-out: GI; in short: as §1
[6] = system: SR; assay: Growth inhibition of human SR cells at 10 uM after 48 hrs by coulter counter method; settings: read-out: GI; in short: as §1
[7] = system: A549; assay: Growth inhibition of human A549 cells at 10 uM after 48 hrs by coulter counter method; settings: A549, 48 h, read-out: GI; in short: as §1
[8] = system: EKVX; assay: Growth inhibition of human EKVX cells at 10 uM after 48 hrs by coulter counter method; settings: read-out: GI; in short: as §1
[9] = system: NCI-H226; assay: Growth inhibition of human NCI-H226 cells at 10 uM after 48 hrs by coulter counter method; settings: NCI-H226, 48 h, read-out: GI; in short: as §1
[10] = system: NCI-H23; assay: Growth inhibition of human NCI-H23 cells at 10 uM after 48 hrs by coulter counter method; settings: NCI-H23, 48 h, read-out: GI; in short: as §1
[11] = system: NCI-H322M; assay: Growth inhibition of human NCI-H322M cells at 10 uM after 48 hrs by coulter counter method; settings: read-out: GI; in short: as §1
[12] = system: NCI-H522; assay: Growth inhibition of human NCI-H522 cells at 10 uM after 48 hrs by coulter counter method; settings: NCI-H522, 48 h, read-out: GI; in short: as §1
[13] = system: HCT-116; assay: Growth inhibition of human HCT116 cells at 10 uM after 48 hrs by coulter counter method; settings: HCT-116, 48 h, read-out: GI; in short: as §1
[14] = system: HCT-15; assay: Growth inhibition of human HCT15 cells at 10 uM after 48 hrs by coulter counter method; settings: HCT-15, 48 h, read-out: GI; in short: as §1
[15] = system: HT-29; assay: Growth inhibition of human HT-29 cells at 10 uM after 48 hrs by coulter counter method; settings: HT-29, 48 h, read-out: GI; in short: as §1
[16] = system: KM12; assay: Growth inhibition of human KM12 cells at 10 uM after 48 hrs by coulter counter method; settings: KM12, 48 h, read-out: GI; in short: as §1
[17] = system: SF-268; assay: Growth inhibition of human SF268 cells at 10 uM after 48 hrs by coulter counter method; settings: SF-268, 48 h, read-out: GI; in short: as §1
[18] = system: SF-295; assay: Growth inhibition of human SF295 cells at 10 uM after 48 hrs by coulter counter method; settings: SF-295, 48 h, read-out: GI; in short: as §1
[19] = system: SNB-19; assay: Growth inhibition of human SNB19 cells at 10 uM after 48 hrs by coulter counter method; settings: SNB-19, 48 h, read-out: GI; in short: as §1
[20] = system: SNB-75; assay: Growth inhibition of human SNB75 cells at 10 uM after 48 hrs by coulter counter method; settings: SNB-75, 48 h, read-out: GI; in short: as §1
[21] = system: U-251; assay: Growth inhibition of human U251 cells at 10 uM after 48 hrs by coulter counter method; settings: U-251, 48 h, read-out: GI; in short: as §1
[22] = system: LOX IMVI; assay: Growth inhibition of human LOXIMVI cells at 10 uM after 48 hrs by coulter counter method; settings: read-out: GI; in short: as §1
[23] = system: Malme-3M; assay: Growth inhibition of human MALME-3M cells at 10 uM after 48 hrs by coulter counter method; settings: read-out: GI; in short: as §1
[24] = system: M14; assay: Growth inhibition of human M14 cells at 10 uM after 48 hrs by coulter counter method; settings: M14, 48 h, read-out: GI; in short: as §1
[25] = system: MDA-MB-435; assay: Growth inhibition of human MDA-MB-435 cells at 10 uM after 48 hrs by coulter counter method; settings: MDA-MB-435, 48 h, read-out: GI; in short: as §1
[26] = system: SK-MEL-2; assay: Growth inhibition of human SK-MEL-2 cells at 10 uM after 48 hrs by coulter counter method; settings: SK-MEL-2, 48 h, read-out: GI; in short: as §1
[27] = system: SK-MEL-28; assay: Growth inhibition of human SK-MEL-28 cells at 10 uM after 48 hrs by coulter counter method; settings: SK-MEL-28, 48 h, read-out: GI; in short: as §1
[28] = system: SK-MEL-5; assay: Growth inhibition of human SK-MEL-5 cells at 10 uM after 48 hrs by coulter counter method; settings: SK-MEL-5, 48 h, read-out: GI; in short: as §1
[29] = system: UACC-257; assay: Growth inhibition of human UACC257 cells at 10 uM after 48 hrs by coulter counter method; settings: UACC-257, 48 h, read-out: GI; in short: as §1
[30] = system: UACC-62; assay: Growth inhibition of human UACC62 cells at 10 uM after 48 hrs by coulter counter method; settings: UACC-62, 48 h, read-out: GI; in short: as §1
[31] = system: IGROV-1; assay: Growth inhibition of human IGROV1 cells at 10 uM after 48 hrs by coulter counter method; settings: IGROV-1, 48 h, read-out: GI; in short: as §1
[32] = system: OVCAR-8; assay: Growth inhibition of human OVCAR8 cells at 10 uM after 48 hrs by coulter counter method; settings: OVCAR-8, 48 h, read-out: GI; in short: as §1
[33] = system: NCI/ADR-RES; assay: Growth inhibition of human NCI/ADR-RES cells at 10 uM after 48 hrs by coulter counter method; settings: read-out: GI; in short: as §1
[34] = system: 786-0; assay: Growth inhibition of human 786-0 cells at 10 uM after 48 hrs by coulter counter method; settings: 786-0, 48 h, read-out: GI; in short: as §1
[35] = system: A498; assay: Growth inhibition of human A498 cells at 10 uM after 48 hrs by coulter counter method; settings: A498, 48 h, read-out: GI; in short: as §1
[36] = system: ACHN; assay: Growth inhibition of human ACHN cells at 10 uM after 48 hrs by coulter counter method; settings: read-out: GI; in short: as §1
[37] = system: CAKI-1; assay: Growth inhibition of human Caki1 cells at 10 uM after 48 hrs by coulter counter method; settings: CAKI-1, 48 h, read-out: GI; in short: as §1
[38] = system: SN12C; assay: Growth inhibition of human SN12C cells at 10 uM after 48 hrs by coulter counter method; settings: read-out: GI; in short: as §1
[39] = system: TK-10; assay: Growth inhibition of human TK10 cells at 10 uM after 48 hrs by coulter counter method; settings: TK-10, 48 h, read-out: GI; in short: as §1
[40] = system: UO-31; assay: Growth inhibition of human UO31 cells at 10 uM after 48 hrs by coulter counter method; settings: UO-31, 48 h, read-out: GI; in short: as §1
[41] = system: PC-3; assay: Growth inhibition of human PC3 cells at 10 uM after 48 hrs by coulter counter method; settings: PC-3, 48 h, read-out: GI; in short: as §1
[42] = system: MCF7; assay: Growth inhibition of human MCF7 cells at 10 uM after 48 hrs by coulter counter method; settings: MCF7, 48 h, read-out: GI; in short: as §1
[43] = system: BT-549; assay: Growth inhibition of human BT549 cells at 10 uM after 48 hrs by coulter counter method; settings: BT-549, 48 h, read-out: GI; in short: as §1
[44] = system: T47D; assay: Growth inhibition of human T47D cells at 10 uM after 48 hrs by coulter counter method; settings: read-out: GI; in short: as §1
[45] = system: MDA-MB-468; assay: Growth inhibition of human MDA-MB-468 cells at 10 uM after 48 hrs by coulter counter method; settings: MDA-MB-468, 48 h, read-out: GI; in short: as §1

SMILES: O=C1N=C2OC(c3ccccc3)=NN2C1=O
- inhibition of growth at 10 µM [1]: < 10%
- inhibition of growth at 10 µM [2]: < 10%
- inhibition of growth at 10 µM [3]: < 10%
- inhibition of growth at 10 µM [4]: < 10%
- inhibition of growth at 10 µM [5]: < 10%
- inhibition of growth at 10 µM [6]: < 10%
- inhibition of growth at 10 µM [7]: < 10%
- inhibition of growth at 10 µM [8]: < 10%
- inhibition of growth at 10 µM [9]: < 10%
- inhibition of growth at 10 µM [10]: < 10%
- inhibition of growth at 10 µM [11]: 12.5%
- inhibition of growth at 10 µM [12]: < 10%
- inhibition of growth at 10 µM [13]: < 10%
- inhibition of growth at 10 µM [14]: < 10%
- inhibition of growth at 10 µM [15]: < 10%
- inhibition of growth at 10 µM [16]: < 10%
- inhibition of growth at 10 µM [17]: < 10%
- inhibition of growth at 10 µM [18]: < 10%
- inhibition of growth at 10 µM [19]: < 10%
- inhibition of growth at 10 µM [20]: < 10%
- inhibition of growth at 10 µM [21]: < 10%
- inhibition of growth at 10 µM [22]: < 10%
- inhibition of growth at 10 µM [23]: < 10%
- inhibition of growth at 10 µM [24]: < 10%
- inhibition of growth at 10 µM [25]: < 10%
- inhibition of growth at 10 µM [26]: < 10%
- inhibition of growth at 10 µM [27]: < 10%
- inhibition of growth at 10 µM [28]: < 10%
- inhibition of growth at 10 µM [29]: 15.2%
- inhibition of growth at 10 µM [30]: < 10%
- inhibition of growth at 10 µM [31]: < 10%
- inhibition of growth at 10 µM [32]: < 10%
- inhibition of growth at 10 µM [33]: < 10%
- inhibition of growth at 10 µM [34]: < 10%
- inhibition of growth at 10 µM [35]: < 10%
- inhibition of growth at 10 µM [36]: < 10%
- inhibition of growth at 10 µM [37]: < 10%
- inhibition of growth at 10 µM [38]: < 10%
- inhibition of growth at 10 µM [39]: < 10%
- inhibition of growth at 10 µM [40]: 20.5%
- inhibition of growth at 10 µM [41]: < 10%
- inhibition of growth at 10 µM [42]: < 10%
- inhibition of growth at 10 µM [43]: < 10%
- inhibition of growth at 10 µM [44]: < 10%
- inhibition of growth at 10 µM [45]: < 10%
